One may read the IC50 as the concentration at which inhibition is half-maximal. Broadly, the EC50 is the midpoint of the concentration-response curve.

Assay [1] concerns the target T1, Melanocyte-stimulating hormone receptor (Homo sapiens, UniProt Q01726). Briefly: Displacement of [125I]NDPalphaMSH from human MC1R expressed in HEK293 cells. It counts as cell-based. The gist of the method:
(§1)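 Whole HEK293 cells stably expressing the receptor, seeded 48 h before assay (50,000 cells/well), washed with MEM/25 mM bicarbonate. Cells lysed with NaOH/Triton X-100 and counted by gamma counting. IC50 from nonlinear least-squares fit, two experiments in triplicate.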
Target sequence in this assay (Q01726 whole entry): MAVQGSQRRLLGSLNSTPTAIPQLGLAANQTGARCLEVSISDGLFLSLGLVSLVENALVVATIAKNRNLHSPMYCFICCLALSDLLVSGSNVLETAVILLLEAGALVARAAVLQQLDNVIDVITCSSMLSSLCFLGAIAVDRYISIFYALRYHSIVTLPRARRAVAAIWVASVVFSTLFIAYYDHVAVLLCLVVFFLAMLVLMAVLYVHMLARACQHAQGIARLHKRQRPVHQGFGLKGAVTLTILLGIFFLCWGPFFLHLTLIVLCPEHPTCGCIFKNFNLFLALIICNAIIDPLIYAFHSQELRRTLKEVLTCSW

Assay [2] has as its target T1, Melanocyte-stimulating hormone receptor. Briefly: Effect on human MC1R expressed in HEK293 cells assessed as intracellular cAMP accumulation. It counts as functional, cell-based. The method, boiled down:
(§2)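 Transfected HEK293 cells, grown in MEM with 10% FBS, seeded 48 h before assay (50,000 cells/well). Cells preincubated 1 min at 37 °C in Earle's balanced salt solution with IBMX, then exposed 3 min at 37 °C to peptide at 10−10 to 10−5 M. Reaction stopped with ice-cold Tris/EDTA and boiling for 7 min. cAMP in supernatant measured by [3H]cAMP/PKA competition against a standard curve. EC50 from nonlinear least-squares fit, two experiments in triplicate.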
For orientation: Cyclic AMP is a second messenger, typically raised through Gs and lowered through Gi signalling.
Target sequence in this assay (Q01726 whole entry): as above

The target in assay [3] is T2, Melanocortin receptor 3 (Homo sapiens, UniProt P41968). Briefly: Displacement of [125I]NDPalphaMSH from human MC3R expressed in HEK293 cells. It counts as cell-based. The method, boiled down:
as §1
(In general: In a radioligand displacement assay an active substance lowers the binding of a labelled ligand.)

Assay [4] concerns the target T2, Melanocortin receptor 3. The experiment in a line: Effect on human MC3R expressed in HEK293 cells assessed as intracellular cAMP accumulation. It counts as functional, cell-based. The method, boiled down: as §2
Assay [5] deals with T3, Melanocortin receptor 4 (Homo sapiens, UniProt P32245). The experiment in a line: Displacement of [125I]NDPalphaMSH from human MC4R expressed in HEK293 cells. It counts as cell-based. The gist of the method:
as §1

Assay [6] addresses T3, Melanocortin receptor 4. The experiment in a line: Effect on human MC4R expressed in HEK293 cells assessed as intracellular cAMP accumulation. It counts as functional, cell-based. The gist of the method: as §2
The target in assay [7] is T4, Melanocortin receptor 5 (Homo sapiens, UniProt P33032). The experiment in a line: Displacement of [125I]NDPalphaMSH from human MC5R expressed in HEK293 cells. It counts as cell-based. The method, boiled down:
as §1

The target in assay [8] is T4, Melanocortin receptor 5. Briefly: Effect on human MC5R expressed in HEK293 cells assessed as intracellular cAMP accumulation. It counts as functional, cell-based. The gist of the method:
as §2

The target of assay [9] is T1, Melanocyte-stimulating hormone receptor. Briefly: Maximum effect on human MC1R expressed in HEK293 cells assessed as intracellular cAMP accumulation at 0.0001 to 10 uM. It counts as functional, cell-based. The method, boiled down: as §2
Target sequence in this assay (Q01726 whole entry, looked up): as the sequence (Q01726 whole entry) above
In assay [10] the target is T2, Melanocortin receptor 3. The experiment in a line: Maximum effect on human MC3R expressed in HEK293 cells assessed as intracellular cAMP accumulation at 0.0001 to 10 uM. It counts as functional, cell-based. The gist of the method: as §2
The target in assay [11] is T3, Melanocortin receptor 4. Briefly: Maximum effect on human MC4R expressed in HEK293 cells assessed as intracellular cAMP accumulation at 0.0001 to 10 uM. It counts as functional, cell-based. The gist of the method: as §2
Assay [12] deals with T4, Melanocortin receptor 5. Briefly: Maximum effect on human MC5R expressed in HEK293 cells assessed as intracellular cAMP accumulation at 0.0001 to 10 uM. It counts as functional, cell-based. The method, boiled down:
as §2

Structures are written as SMILES.

T4 sequence (P33032 whole entry): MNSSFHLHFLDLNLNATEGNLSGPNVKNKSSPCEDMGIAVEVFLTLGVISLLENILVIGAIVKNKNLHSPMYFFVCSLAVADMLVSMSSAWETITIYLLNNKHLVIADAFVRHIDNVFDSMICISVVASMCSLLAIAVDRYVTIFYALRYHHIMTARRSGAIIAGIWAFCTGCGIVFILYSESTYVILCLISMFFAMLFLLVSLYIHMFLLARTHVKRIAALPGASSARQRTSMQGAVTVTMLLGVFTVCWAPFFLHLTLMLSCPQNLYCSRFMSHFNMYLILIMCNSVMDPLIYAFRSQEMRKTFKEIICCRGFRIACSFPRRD
T2 sequence (P41968 whole entry): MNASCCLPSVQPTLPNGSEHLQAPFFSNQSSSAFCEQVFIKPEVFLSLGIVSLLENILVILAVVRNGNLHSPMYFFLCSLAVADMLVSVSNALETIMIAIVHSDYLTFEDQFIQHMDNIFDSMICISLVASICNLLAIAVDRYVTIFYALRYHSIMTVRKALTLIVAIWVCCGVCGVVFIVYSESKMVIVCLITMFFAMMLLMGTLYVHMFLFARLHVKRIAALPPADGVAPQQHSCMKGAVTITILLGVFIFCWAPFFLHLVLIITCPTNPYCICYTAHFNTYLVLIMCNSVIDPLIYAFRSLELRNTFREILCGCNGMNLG
T3 sequence (P32245 whole entry): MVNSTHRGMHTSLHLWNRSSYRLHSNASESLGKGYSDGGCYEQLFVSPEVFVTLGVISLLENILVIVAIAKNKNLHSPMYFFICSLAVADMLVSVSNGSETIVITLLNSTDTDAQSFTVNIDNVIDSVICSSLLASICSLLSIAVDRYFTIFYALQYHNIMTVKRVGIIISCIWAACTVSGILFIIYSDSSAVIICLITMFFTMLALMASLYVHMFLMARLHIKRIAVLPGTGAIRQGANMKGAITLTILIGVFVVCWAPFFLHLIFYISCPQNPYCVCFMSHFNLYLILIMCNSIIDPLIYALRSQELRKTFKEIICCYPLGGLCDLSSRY

Turning to `CCCC[C@H](N)C(=O)N[C@H]1CC(=O)NCCCC[C@@H](C(N)=O)NC(=O)[C@H](Cc2c[nH]c3ccccc23)NC(=O)[C@H](CCCN=C(N)N)NC(=O)[C@@H](Cc2ccc(Cl)cc2)N2Cc3ccccc3CC(NC1=O)C2=O` (stereo not given in full), the concentration for half-maximal inhibition (IC50) in [1] was > 1000 nM; at Melanocortin receptor 3 [3], 29 nM; at Melanocortin receptor 4 [5], 2000 nM; on Melanocortin receptor 5 [7] it was 123 nM. Moreover, the EC50 is 900 nM in [2], > 1000 nM at Melanocortin receptor 3 [4], 3200 nM at Melanocortin receptor 4 [6] and 180 nM on Melanocortin receptor 5 [8].
Take `CCCC[C@H](NC(C)=O)C(=O)N[C@@H](CC(=O)O)C(=O)N[C@H]1Cc2ccccc2CN([C@H](Cc2ccccc2)C(=O)N[C@@H](CCCN=C(N)N)C(=O)N[C@@H](Cc2c[nH]c3ccccc23)C(=O)N[C@@H](CCCCN)C(N)=O)C1=O`: the IC50 (in assay [1] (hek293); on Melanocortin receptor 3 [3] (hek293); at Melanocortin receptor 4 [5] (hek293); at Melanocortin receptor 5 [7] (hek293)) was > 10000 nM in each case. Besides, the EC50 (in [2] (hek293); on Melanocortin receptor 3 [4] (hek293); at Melanocortin receptor 4 [6] (hek293); at Melanocortin receptor 5 [8] (hek293)) was > 10000 nM throughout.
In the case of `CCCC[C@H](N)C(=O)N[C@H]1CC(=O)NCCCC[C@@H](C(N)=O)NC(=O)[C@H](Cc2c[nH]c3ccccc23)NC(=O)[C@H](CCCNC(=N)N)NC(=O)[C@@H](Cc2ccc3ccccc3c2)NC(=O)[C@H](Cc2cnc[nH]2)NC1=O`, the Activity in assay [9] turned out to be 100%.
Take `CCCC[C@@H](NC(C)=O)C(=O)N[C@@H](CC(=O)O)C(=O)NC1Cc2ccccc2CN([C@@H](Cc2ccccc2)C(=O)N[C@@H](CCCNC(=N)N)C(=O)N[C@@H](Cc2c[nH]c3ccccc23)C(=O)N[C@@H](CCCCN)C(N)=O)C1=O` (stereo not given in full): the Activity (in assay [9]; on Melanocortin receptor 3 [10]; on Melanocortin receptor 4 [11]; on Melanocortin receptor 5 [12]) was 0% each time.
For `CCCC[C@H](N)C(=O)N[C@H]1CC(=O)NCCCC[C@@H](C(N)=O)NC(=O)[C@H](Cc2c[nH]c3ccccc23)NC(=O)[C@H](CCCNC(=N)N)NC(=O)[C@@H](Cc2ccc(Cl)cc2)N2Cc3ccccc3CC(NC1=O)C2=O` (stereo not given in full), the Activity was 60% in assay [9], 55% at Melanocortin receptor 3 [10], 33% on Melanocortin receptor 4 [11] and 45% at Melanocortin receptor 5 [12].

The values are drawn from ChEMBL document CHEMBL1147202, “Novel selective human melanocortin-3 receptor ligands: use of the 4-amino-1,2,4,5-tetrahydro-2-benzazepin-3-one (Aba) scaffold” (Bioorg Med Chem Lett, 2007).
